One assay relates to Rattus norvegicus. Kind of assay: Tested for in vivo antisecretory potency for inhibiting VIP-induced (30 micro g/kg/h) secretion in isolated jejunum in anesthetized rats.(95% CL). In kind it is functional. Conditions: read-out: ID50 (the source's name). The gist of the method:
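Rats anesthetized, saphenous vein cannulated. Isolated jejunal loop instilled with 2000 μL fluid. At the end the loop is excised, measured and weighed before and after emptying. Net water flux (μL/cm/30 min) = (F-E)2000/L; negative means absorption. 6-8 animals per dose.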

In assay [1] the target is T1, Neuropeptide Y receptor type 2 (Rattus norvegicus, UniProt Q9ERC0). Kind of assay: Antisecretory potency, affinity for intestinal PYY of rat jejunum by using short circuit current (SCC) method. Type of assay: tissue-based.
T1 sequence (Q9ERC0 whole entry): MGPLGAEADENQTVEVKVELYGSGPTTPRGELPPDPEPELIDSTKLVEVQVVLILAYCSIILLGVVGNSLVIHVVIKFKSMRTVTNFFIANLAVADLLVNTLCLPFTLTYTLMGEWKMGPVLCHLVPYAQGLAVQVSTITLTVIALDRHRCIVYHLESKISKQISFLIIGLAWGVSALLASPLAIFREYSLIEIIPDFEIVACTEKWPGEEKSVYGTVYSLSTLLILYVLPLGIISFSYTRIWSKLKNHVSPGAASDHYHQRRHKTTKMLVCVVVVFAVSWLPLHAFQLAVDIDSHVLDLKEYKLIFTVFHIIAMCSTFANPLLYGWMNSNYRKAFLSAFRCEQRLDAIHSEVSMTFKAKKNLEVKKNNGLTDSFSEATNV
Assay [2] has as its target T2, Neuropeptide Y receptor type 2 (Homo sapiens, UniProt P49146).
T2 sequence (P49146 whole entry): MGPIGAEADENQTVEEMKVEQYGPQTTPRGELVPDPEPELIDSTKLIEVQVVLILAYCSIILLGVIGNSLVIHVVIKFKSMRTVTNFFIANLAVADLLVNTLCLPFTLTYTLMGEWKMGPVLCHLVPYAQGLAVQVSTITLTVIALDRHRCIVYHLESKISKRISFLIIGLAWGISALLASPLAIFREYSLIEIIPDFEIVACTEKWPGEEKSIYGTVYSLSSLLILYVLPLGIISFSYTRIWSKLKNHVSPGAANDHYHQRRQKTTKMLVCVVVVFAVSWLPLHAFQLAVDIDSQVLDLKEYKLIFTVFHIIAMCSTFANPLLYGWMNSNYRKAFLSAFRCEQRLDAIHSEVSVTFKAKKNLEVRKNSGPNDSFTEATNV
Kind of assay: Affinity against Neuropeptide Y receptor Y2 in SK-N-BE2 cell line.

The target of assay [3] is Neuropeptide Y receptor type 1 (Homo sapiens, UniProt P25929). Kind of assay: Affinity against Neuropeptide Y receptor Y1 in SK-N-MC cell line. Type of assay: cell-based.
Sequence of Neuropeptide Y receptor type 1 (P25929 whole entry): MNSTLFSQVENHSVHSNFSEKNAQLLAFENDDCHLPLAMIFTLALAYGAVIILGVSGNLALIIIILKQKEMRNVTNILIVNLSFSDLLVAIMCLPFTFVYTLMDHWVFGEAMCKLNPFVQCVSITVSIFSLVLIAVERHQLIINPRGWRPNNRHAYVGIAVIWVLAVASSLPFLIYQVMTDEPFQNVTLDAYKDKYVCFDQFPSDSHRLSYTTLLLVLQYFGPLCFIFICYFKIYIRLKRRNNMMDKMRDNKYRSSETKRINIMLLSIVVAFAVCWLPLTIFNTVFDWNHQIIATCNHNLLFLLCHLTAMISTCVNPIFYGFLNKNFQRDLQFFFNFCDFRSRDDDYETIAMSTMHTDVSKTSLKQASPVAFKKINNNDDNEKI
In assay [4] the target is T1, Neuropeptide Y receptor type 2. Put plainly: Tested for the affinity for intestinal PYY from rat jejunum by using short circuit current (SCC) method.
The species named for assay [5] is Canis familiaris. Kind of assay: Peak proabsorptive effects of intralbuminal Infusion on absorption of Na+ in the ileum of awake dogs bearing ileal and/or Colonic Thiry-Vella Fistulasa. Conditions: Canis lupus familiaris. Type of assay: functional, organism-based.
The species named for assay [6] is Canis familiaris. Kind of assay: Peak proabsorptive effects of intralbuminal Infusion on absorption of Cl- in the colon of awake dogs bearing ileal and/or Colonic Thiry-Vella Fistulasa. Type of assay: functional, organism-based. Conditions: Canis lupus familiaris.
For assay [7], the species on record is Canis familiaris. Put plainly: Peak proabsorptive effects of intralbuminal Infusion on absorption of Cl- in the ileum of awake dogs bearing ileal and/or Colonic Thiry-Vella Fistulasa. Conditions: Canis lupus familiaris. Type of assay: functional, organism-based.
For assay [8], the species on record is Canis familiaris. Put plainly: Peak proabsorptive effects of intralbuminal Infusion on absorption of Na+ in the colon of awake dogs bearing ileal and/or Colonic Thiry-Vella Fistulasa. Type of assay: functional, organism-based. The note with it: Canis lupus familiaris.
The species entered for assay [9] is Canis familiaris. Kind of assay: Peak proabsorptive effects of intralbuminal Infusion on absorption of water in the colon of awake dogs bearing ileal and/or Colonic Thiry-Vella Fistulasa. Type of assay: functional, organism-based. The note with it: Canis lupus familiaris.
Assay [10] is filed under the species Canis familiaris. Put plainly: Peak proabsorptive effects of intralbuminal Infusion on absorption of water in the ileum of awake dogs bearing ileal and/or Colonic Thiry-Vella Fistulasa. Type of assay: functional, organism-based. Conditions: Canis lupus familiaris.

Where a SMILES comes first, the peptide text is derived from it. Bridges are numbered along the chain shown (N, C = ends). Roman numbers before positions name the chains, in order. [ ]: non-standard residue; d: D form. Bip = N[C@@H](Cc1ccc(-c2ccccc2)cc1)C(=O)O Where only a bound is given, the exact number is not on record here.

On to `CC(=O)N[C@@H](C)C(=O)N[C@@H](CO)C(=O)N[C@@H](CC(C)C)C(=O)N[C@@H](CCCN=C(N)N)C(=O)N[C@@H](Cc1c[nH]cn1)C(=O)N[C@@H](Cc1ccc(O)cc1)C(=O)N[C@@H](CC(C)C)C(=O)N[C@@H](CC(N)=O)C(=O)N[C@@H](Cc1c[nH]c2ccccc12)C(=O)N[C@H](C(=O)N[C@H](C(=O)N[C@@H](CCCN=C(N)N)C(=O)N[C@@H](CCC(N)=O)C(=O)N[C@@H](CCCN=C(N)N)CN[C@@H](Cc1ccc(O)cc1)C(N)=O)[C@@H](C)O)C(C)C`, for which the ED50 with Rattus norvegicus is 0.00019 µmol/kg.
Same read-out and setting: the same measure for `CCCC[C@H](NC(=O)[C@H](CO)NC(=O)[C@H](C)NC(C)=O)C(=O)N[C@@H](CCCN=C(N)N)C(=O)N[C@@H](Cc1c[nH]cn1)C(=O)N[C@@H](Cc1ccc(O)cc1)C(=O)N[C@@H](CCCC)C(=O)N[C@@H](CC(N)=O)C(=O)N[C@@H](Cc1c[nH]c2ccccc12)C(=O)N[C@@H](CCC)C(=O)N[C@H](C(=O)N[C@@H](CCCN=C(N)N)C(=O)N[C@@H](CCC(N)=O)C(=O)N[C@@H](CCCN=C(N)N)C(=O)N[C@@H](Cc1ccc(O)cc1)C(N)=O)[C@@H](C)O`: 1.3e-05 µmol/kg.
For orientation: IC50 means the concentration that gives 50% inhibition. Lower therefore signals greater potency. With `CCCC[C@H](NC(=O)[C@H](CO)NC(=O)[C@H](C)NC(C)=O)C(=O)N[C@@H](CCCN=C(N)N)C(=O)N[C@@H](Cc1c[nH]cn1)C(=O)N[C@@H](Cc1ccc(O)cc1)C(=O)N[C@@H](CCCC)C(=O)N[C@@H](CC(N)=O)C(=O)N[C@@H](Cc1c[nH]c2ccccc12)C(=O)N[C@@H](CCC)C(=O)N[C@H](C(=O)N[C@@H](CCCN=C(N)N)C(=O)N[C@@H](CCC(N)=O)C(=O)N[C@@H](CCCN=C(N)N)CN[C@@H](Cc1ccc(O)cc1)C(N)=O)[C@@H](C)O`, the 50% inhibitory concentration (IC50) was determined as 0.31 nM in [1], 1.75 nM in assay [2] and 1570 nM in assay [3]. Besides, in the assay with Rattus norvegicus, the ED50 is 5.9e-05 µmol/kg.
On to `CC(=O)N[C@@H](C)C(=O)N[C@@H](CO)C(=O)N[C@@H](CC(C)C)C(=O)N[C@@H](CCCN=C(N)N)C(=O)N[C@@H](Cc1c[nH]cn1)C(=O)N[C@@H](Cc1ccc(O)cc1)C(=O)N[C@@H](CC(C)C)C(=O)N[C@@H](CC(N)=O)C(=O)N[C@@H](Cc1c[nH]c2ccccc12)C(=O)N[C@H](C(=O)N[C@H](C(=O)N[C@@H](CCCN=C(N)N)C(=O)N[C@@H](CCC(N)=O)C(=O)N[C@@H](CCCN=C(N)N)C(=O)N[C@@H](Cc1ccc(O)cc1)C(N)=O)[C@@H](C)O)C(C)C`, for which the IC50 in [1] was determined as 0.6 nM; in [2] it was 0.98 nM; in assay [3], 250 nM. The ED50 with Rattus norvegicus is 2.1e-06 µmol/kg.
Turning to `CNC(=O)[C@H](Cc1ccc(O)cc1)NC(=O)[C@H](CCCNC(=N)N)NC(=O)[C@H](CCC(N)=O)NC(=O)[C@H](CCCNC(=N)N)NC(=O)[C@@H](NC(=O)[C@@H](NC(=O)[C@H](CC(C)C)NC(=O)[C@H](CC(N)=O)NC(=O)[C@H](CC(C)C)NC(=O)[C@H](Cc1c[nH]c2ccccc12)NC(=O)[C@H](Cc1cnc[nH]1)NC(=O)[C@H](CCCNC(=N)N)NC(=O)[C@H](CC(C)C)NC(=O)[C@H](CO)NC(=O)[C@H](C)NC(C)=O)C(C)C)[C@@H](C)O` (Ac-ASLRHWLNLVTRQRY-NHMe), the results for the half-inhibitory concentration (IC50) in [2], in [3] and in [4] were more than 100 nM, more than 1000 nM and more than 100 nM, respectively.
For `CC(=O)N[C@@H](C)C(=O)N[C@@H](CO)C(=O)N[C@@H](CC(C)C)C(=O)N[C@@H](CCCN=C(N)N)C(=O)N[C@@H](Cc1c[nH]cn1)C(=O)N[C@@H](Cc1ccc(-c2ccccc2)cc1)C(=O)N[C@@H](CC(C)C)C(=O)N[C@@H](CC(N)=O)C(=O)N[C@@H](CC(C)C)C(=O)N[C@H](C(=O)N[C@H](C(=O)N[C@@H](CCCN=C(N)N)C(=O)N[C@@H](CCC(N)=O)C(=O)N[C@@H](CCCN=C(N)N)C(=O)N[C@@H](Cc1ccc(O)cc1)C(N)=O)[C@@H](C)O)C(C)C` (Ac-ASLRH[Bip]LNLVTRQRY-NH2), the IC50 turned out to be 14.2 nM in assay [2], 279 nM in [3] and 2.42 nM in [4].
`CC(=O)N[C@@H](C)C(=O)N[C@@H](CO)C(=O)N[C@@H](CSSC[C@H](NC(=O)[C@H](CO)NC(=O)[C@H](C)NC(C)=O)C(=O)N[C@@H](CCCNC(=N)N)C(=O)N[C@@H](Cc1cnc[nH]1)C(=O)N[C@@H](Cc1ccc(O)cc1)C(=O)N[C@@H](CC(C)C)C(=O)N[C@@H](CC(N)=O)C(=O)N[C@@H](CC(C)C)C(=O)N[C@H](C(=O)N[C@H](C(=O)N[C@@H](CCCNC(=N)N)C(=O)N[C@@H](CCC(N)=O)C(=O)N[C@@H](CCCNC(=N)N)C(=O)N[C@@H](Cc1ccc(O)cc1)C(N)=O)[C@@H](C)O)C(C)C)C(=O)N[C@@H](CCCNC(=N)N)C(=O)N[C@@H](Cc1cnc[nH]1)C(=O)N[C@@H](Cc1ccc(O)cc1)C(=O)N[C@@H](CC(C)C)C(=O)N[C@@H](CC(N)=O)C(=O)N[C@@H](CC(C)C)C(=O)N[C@H](C(=O)N[C@H](C(=O)N[C@@H](CCCNC(=N)N)C(=O)N[C@@H](CCC(N)=O)C(=O)N[C@@H](CCCNC(=N)N)C(=O)N[C@@H](Cc1ccc(O)cc1)C(N)=O)[C@@H](C)O)C(C)C` (I: Ac-ASCRHYLNLVTRQRY-NH2 / II: Ac-ASCRHYLNLVTRQRY-NH2; disulfide I:3-II:3) [listing 1 of 2 here]: the IC50 turned out to be 0.63 nM in assay [1], 0.39 nM in assay [2] and 110 nM in assay [3].
Regarding `CC(=O)N[C@@H](C)C(=O)N[C@@H](CO)C(=O)N[C@@H](CSSC[C@H](NC(=O)[C@H](CO)NC(=O)[C@H](C)NC(C)=O)C(=O)N[C@@H](CCCNC(=N)N)C(=O)N[C@@H](Cc1cnc[nH]1)C(=O)N[C@@H](Cc1ccc(O)cc1)C(=O)N[C@@H](CC(C)C)C(=O)N[C@@H](CC(N)=O)C(=O)N[C@@H](CC(C)C)C(=O)N[C@H](C(=O)N[C@H](C(=O)N[C@@H](CCCNC(=N)N)C(=O)N[C@@H](CCC(N)=O)C(=O)N[C@@H](CCCNC(=N)N)C(=O)N[C@@H](Cc1ccc(O)cc1)C(N)=O)[C@@H](C)O)C(C)C)C(=O)N[C@@H](CCCNC(=N)N)C(=O)N[C@@H](Cc1cnc[nH]1)C(=O)N[C@@H](Cc1ccc(O)cc1)C(=O)N[C@@H](CC(C)C)C(=O)N[C@@H](CC(N)=O)C(=O)N[C@@H](CC(C)C)C(=O)N[C@H](C(=O)N[C@H](C(=O)N[C@@H](CCCNC(=N)N)C(=O)N[C@@H](CCC(N)=O)C(=O)N[C@@H](CCCNC(=N)N)C(=O)N[C@@H](Cc1ccc(O)cc1)C(N)=O)[C@@H](C)O)C(C)C` (I: Ac-ASCRHYLNLVTRQRY-NH2 / II: Ac-ASCRHYLNLVTRQRY-NH2; disulfide I:3-II:3) [listing 2 of 2 here], the ED50 in the assay with Rattus norvegicus was determined as 0.000365 µmol/kg.
Take Ac-ASLRAFLNLVTRQRY-NH2: the IC50 in [1] is 5.3 nM; in assay [2], 3.84 nM; in assay [3], 674 nM.
Ac-ASLRHFLNLVTRQRF-NH2: the figures for the IC50 in assay [1], in assay [2] and in assay [3] were 14.1 nM, 1.16 nM and more than 10000 nM, respectively.
On the same counts, the results for Ac-ASLRHFLNLVTRQRY-NH2 are 2.3 nM, 1.83 nM and 764 nM.
Take “Ac-ASLRHWLNLVTRQRY-NH2 [listing 1 of 2 here]”: the Absorption (u equiv min-1) is 120 in the assay filed under Canis familiaris [5], 77 in the assay listed under Canis familiaris [6], 101 in the assay filed under Canis familiaris [7] and 78 in the assay listed under Canis familiaris [8]. In addition, the ED50 in the assay on Rattus norvegicus stood at 3.33e-05 µmol/kg. Moreover, the Absorption turned out to be 503 µL/min in the assay listed under Canis familiaris [9] and 725 µL/min in the assay filed under Canis familiaris [10].
As for “Ac-ASLRHWLNLVTRQRY-NH2 [listing 2 of 2 here]”, the figures for the IC50 in [2], in [3] and in [4] were 2.09 nM, 77 nM and 3.2 nM, respectively.
For Ac-ASLRHYLWLVTRQRY-NH2, in that order: 158 nM, 762 nM and 100 nM.
For Ac-ASLRHYWNLVTRQRY-NH2, in that order: 2.08 nM, 398 nM and 0.6 nM.
Ac-ASLRHYWNWVTRQRY-NH2: the values for the IC50 in [1], in [2] and in assay [3] were 1.07 nM, 3.17 nM and 233 nM, respectively.
In turn, Ac-ASWRHYLNLVTRQRY-NH2 came in with a concentration for half-maximal inhibition (IC50) in assay [4] of 2.1 nM.
As for Ac-YSLRHFLNLVTRQRY-NH2, the half-maximal inhibitory concentration (IC50) in assay [1] is 3.4 nM; in [2], 2.68 nM; in [3], 48.9 nM.
